Tested on: Fibroblast
Test: Multiplex assay against human fibroblast
Format: toxicity, cell-based
Summary of the method: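 Hoechst33342, BioTracker Green Microtubule Cytoskeleton Dye, MitoTracker Red and Annexin V Alexa Fluor 680 were added to live cells at seeding, and imaging on a CQ1 microscope at 37°C and 5% CO2 followed compound addition. Gating by CellPathfinder machine learning separated cells into Hoechst high-intensity objects or normal cells, then normal cells into healthy, pyknosed or fragmented nuclei, then pyknosed cells into mitotic or apoptotic. Per cents of healthy-nucleus cells are reported for the tubulin, mitochondrial-mass and membrane-permeability phenotypes.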

[1] = 12 h, 1 µM, compound concentration 1 uM, replicate 1
[2] = 12 h, 1 µM, compound concentration 1 uM, replicate 2
[3] = 12 h, 10 µM, compound concentration 10 uM, replicate 1
[4] = 12 h, 10 µM, compound concentration 10 uM, replicate 2
[5] = 24 h, 1 µM, compound concentration 1 uM, replicate 1
[6] = 24 h, 1 µM, compound concentration 1 uM, replicate 2
[7] = 24 h, 10 µM, compound concentration 10 uM, replicate 1
[8] = 24 h, 10 µM, compound concentration 10 uM, replicate 2
[9] = 48 h, 1 µM, compound concentration 1 uM, replicate 1
[10] = 48 h, 1 µM, compound concentration 1 uM, replicate 2
[11] = 48 h, 10 µM, compound concentration 10 uM, replicate 1
[12] = 48 h, 10 µM, compound concentration 10 uM, replicate 2

With `CCCCC(=O)N(Cc1ccc(-c2ccccc2-c2nnn[nH]2)cc1)[C@H](C(=O)O)C(C)C` the “Population Apoptotic (%)” value [1] was 45%, the “Population Fragmented Nuclei (%)” value [1] was 9% and the “Population Healthy Nuclei (%)” value [1] was 74%. The “Population Hoechst High Intensity Objects (%)” value [1] was 4%, the “Population Membrane Permeable-Phenotype (%)” value [1] was 0% and the “Population Mitochondria Different-Phenotype (%)” value [1] was 0%. The “Population Mitotic Cells (%)” value [1] was 54%, the “Population Normal (%)” value [1] was 95% and the “Population Pyknosed Nuclei (%)” value [1] was 16%. The “Population Tubulin-Different-Phenotype (%)” value [1] was 20%, the “Total Cell Count” value [1] was 143 and the “Population Apoptotic (%)” value [2] was 44%. For the same compound, the “Population Fragmented Nuclei (%)” value [2] was 21%, the “Population Healthy Nuclei (%)” value [2] was 54% and the “Population Hoechst High Intensity Objects (%)” value [2] was 3%. For the same compound, the “Population Membrane Permeable-Phenotype (%)” value [2] was 8%, the “Population Mitochondria Different-Phenotype (%)” value [2] was 6% and the “Population Mitotic Cells (%)” value [2] was 55%. For the same compound, the “Population Normal (%)” value [2] was 96%, the “Population Pyknosed Nuclei (%)” value [2] was 24% and the “Population Tubulin-Different-Phenotype (%)” value [2] was 36%. For the same compound, the “Total Cell Count” value [2] was 156, the “Population Apoptotic (%)” value [3] was 37% and the “Population Fragmented Nuclei (%)” value [3] was 20%. The “Population Healthy Nuclei (%)” value [3] was 56%, the “Population Hoechst High Intensity Objects (%)” value [3] was 0% and the “Population Membrane Permeable-Phenotype (%)” value [3] was 3%. The “Population Mitochondria Different-Phenotype (%)” value [3] was 3%, the “Population Mitotic Cells (%)” value [3] was 62% and the “Population Normal (%)” value [3] was 100%. For the same compound, the “Population Pyknosed Nuclei (%)” value [3] was 22%, the “Population Tubulin-Different-Phenotype (%)” value [3] was 23% and the “Total Cell Count” value [3] was 106. For the same compound, the “Population Fragmented Nuclei (%)” value [4] was 27%, the “Population Healthy Nuclei (%)” value [4] was 42% and the “Population Hoechst High Intensity Objects (%)” value [4] was 3%. For the same compound, the “Population Membrane Permeable-Phenotype (%)” value [4] was 11%, the “Population Mitochondria Different-Phenotype (%)” value [4] was 11% and the “Population Normal (%)” value [4] was 96%. The “Population Pyknosed Nuclei (%)” value [4] was 29%, the “Population Tubulin-Different-Phenotype (%)” value [4] was 51% and the “Total Cell Count” value [4] was 130. The “Population Apoptotic (%)” value [5] was 66%, the “Population Fragmented Nuclei (%)” value [5] was 15% and the “Population Healthy Nuclei (%)” value [5] was 70%. For the same compound, the “Population Hoechst High Intensity Objects (%)” value [5] was 0%, the “Population Membrane Permeable-Phenotype (%)” value [5] was 1% and the “Population Mitochondria Different-Phenotype (%)” value [5] was 2%. For the same compound, the “Population Mitotic Cells (%)” value [5] was 33%, the “Population Normal (%)” value [5] was 99% and the “Population Pyknosed Nuclei (%)” value [5] was 14%. For the same compound, the “Population Tubulin-Different-Phenotype (%)” value [5] was 17%, the “Total Cell Count” value [5] was 146 and the “Population Apoptotic (%)” value [6] was 38%. For the same compound, the “Population Fragmented Nuclei (%)” value [6] was 21%, the “Population Healthy Nuclei (%)” value [6] was 52% and the “Population Hoechst High Intensity Objects (%)” value [6] was 2%. For the same compound, the “Population Membrane Permeable-Phenotype (%)” value [6] was 2%, the “Population Mitochondria Different-Phenotype (%)” value [6] was 1% and the “Population Mitotic Cells (%)” value [6] was 61%. For the same compound, the “Population Normal (%)” value [6] was 97%, the “Population Pyknosed Nuclei (%)” value [6] was 25% and the “Population Tubulin-Different-Phenotype (%)” value [6] was 25%. The “Total Cell Count” value [6] was 145, the “Population Apoptotic (%)” value [7] was 48% and the “Population Fragmented Nuclei (%)” value [7] was 18%. The “Population Healthy Nuclei (%)” value [7] was 56%, the “Population Hoechst High Intensity Objects (%)” value [7] was 2% and the “Population Membrane Permeable-Phenotype (%)” value [7] was 0%. The “Population Mitochondria Different-Phenotype (%)” value [7] was 1%, the “Population Mitotic Cells (%)” value [7] was 51% and the “Population Normal (%)” value [7] was 97%. The “Population Pyknosed Nuclei (%)” value [7] was 25%, the “Population Tubulin-Different-Phenotype (%)” value [7] was 31% and the “Total Cell Count” value [7] was 110. The “Population Apoptotic (%)” value [8] was 35%, the “Population Fragmented Nuclei (%)” value [8] was 25% and the “Population Healthy Nuclei (%)” value [8] was 44%. The “Population Hoechst High Intensity Objects (%)” value [8] was 4%, the “Population Membrane Permeable-Phenotype (%)” value [8] was 9% and the “Population Mitochondria Different-Phenotype (%)” value [8] was 10%. The “Population Mitotic Cells (%)” value [8] was 64%, the “Population Normal (%)” value [8] was 95% and the “Population Pyknosed Nuclei (%)” value [8] was 29%. The “Population Tubulin-Different-Phenotype (%)” value [8] was 65%, the “Total Cell Count” value [8] was 130 and the “Population Apoptotic (%)” value [9] was 80%. The “Population Fragmented Nuclei (%)” value [9] was 18%, the “Population Healthy Nuclei (%)” value [9] was 71% and the “Population Hoechst High Intensity Objects (%)” value [9] was 6%. For the same compound, the “Population Membrane Permeable-Phenotype (%)” value [9] was 0%, the “Population Mitochondria Different-Phenotype (%)” value [9] was 1% and the “Population Mitotic Cells (%)” value [9] was 20%. The “Population Normal (%)” value [9] was 93%, the “Population Pyknosed Nuclei (%)” value [9] was 10% and the “Population Tubulin-Different-Phenotype (%)” value [9] was 17%. The “Total Cell Count” value [9] was 153, the “Population Apoptotic (%)” value [10] was 40% and the “Population Fragmented Nuclei (%)” value [10] was 27%. For the same compound, the “Population Healthy Nuclei (%)” value [10] was 51%, the “Population Hoechst High Intensity Objects (%)” value [10] was 3% and the “Population Membrane Permeable-Phenotype (%)” value [10] was 1%. For the same compound, the “Population Mitochondria Different-Phenotype (%)” value [10] was 3%, the “Population Mitotic Cells (%)” value [10] was 59% and the “Population Normal (%)” value [10] was 96%. The “Population Pyknosed Nuclei (%)” value [10] was 21%, the “Population Tubulin-Different-Phenotype (%)” value [10] was 33% and the “Total Cell Count” value [10] was 155. For the same compound, the “Population Apoptotic (%)” value [11] was 64%, the “Population Fragmented Nuclei (%)” value [11] was 28% and the “Population Healthy Nuclei (%)” value [11] was 56%. The “Population Hoechst High Intensity Objects (%)” value [11] was 4%, the “Population Membrane Permeable-Phenotype (%)” value [11] was 0% and the “Population Mitochondria Different-Phenotype (%)” value [11] was 5%. For the same compound, the “Population Mitotic Cells (%)” value [11] was 35%, the “Population Normal (%)” value [11] was 95% and the “Population Pyknosed Nuclei (%)” value [11] was 15%. For the same compound, the “Population Tubulin-Different-Phenotype (%)” value [11] was 30%, the “Total Cell Count” value [11] was 112 and the “Population Apoptotic (%)” value [12] was 57%. For the same compound, the “Population Fragmented Nuclei (%)” value [12] was 39%, the “Population Healthy Nuclei (%)” value [12] was 39% and the “Population Membrane Permeable-Phenotype (%)” value [12] was 7%. The “Population Mitotic Cells (%)” value [12] was 42%, the “Population Pyknosed Nuclei (%)” value [12] was 20% and the “Population Tubulin-Different-Phenotype (%)” value [12] was 69%. The “Total Cell Count” value [12] was 141.
